PubChem BioAssay
Calls of active or inactive are those of the source.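 The calls were made as follows, unless noted: active = inhibition of the reporter signal at or above 50%; inactive = inhibition below 50%.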

Key:
[1] = inhibitors of TNFa-induced NFkB p65 translocation, primary screen, imaging, HUVEC, MLSMR starter and 10KST1 sets (AID 438;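 active = inhibition above 20% together with a positive visual image hit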;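 also: compound added about 3h40 before a 20 min TNFalpha stimulation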;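 as to inhibition: signal is the nuclear over cytoplasmic p65 intensity ratio per well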); details: HUVEC TNFa-induced p65 nuclear translocation; cell count: measured here: nuclei count (cytotoxicity indicator), at 2.08 µM; inhibition: at 2 µM, stronger effect = higher value, 0% TNFa-plus-vehicle, 100% no-TNFa wells
[2] = reduction of polyQ htt aggregates in cells – imaging, exon1htt(103Q)mCFP cells, high-content imaging, primary screen (AID 483;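 active = visual image review flags a hit and inhibition of aggregation exceeds 20%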;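 also: compound exposure lasted 3 days before fixation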;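 as to nuclei count: percent of the per-plate median nuclei count of sample wells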); details: exon1htt(103Q)mCFP cell line, aggregate imaging, at 2 µM; inhibition of aggregation: stronger effect = higher value; nuclei count: measured here: cell count, toxicity
[3] = endothelial E-selectin expression blockers – imaging, HUVEC, immunofluorescence, MLSMR starter and 10KST1 sets, primary screen (AID 487;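 active = visually confirmed hit in the image check and inhibition above 20%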;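 as to inhibition: signal is fraction of cell area covered by stained E-selectin grains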;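 as to nuclei count: 100% = median nuclei count of all wells on the same plate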); details: HUVEC TNFalpha-induced E-selectin immunofluorescence imaging, at 2 µM; inhibition: stronger effect = higher value; nuclei count: measured here: cell number, toxicity
[4] = molecular target: Voltage-gated potassium channel subunit beta-2 (Rattus norvegicus) (UniProt P62483); assay: inhibitors of rat Kvbeta2 reductase activity – biochemical, NADPH fluorescence, primary screen (AID 622;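 active = fluorescence slope higher than the sample average by over 3 SD, cut at about -0.22 in these data, passing the limit was not always enough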;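 also: slope of raw intensity against log time taken from 70 to 1610 s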); details: recombinant KvBeta, 4-cyanobenzaldehyde reduction, at 10 µM, stronger effect = higher value
Chain of Voltage-gated potassium channel subunit beta-2 (Rattus norvegicus) (P62483 whole entry, looked up): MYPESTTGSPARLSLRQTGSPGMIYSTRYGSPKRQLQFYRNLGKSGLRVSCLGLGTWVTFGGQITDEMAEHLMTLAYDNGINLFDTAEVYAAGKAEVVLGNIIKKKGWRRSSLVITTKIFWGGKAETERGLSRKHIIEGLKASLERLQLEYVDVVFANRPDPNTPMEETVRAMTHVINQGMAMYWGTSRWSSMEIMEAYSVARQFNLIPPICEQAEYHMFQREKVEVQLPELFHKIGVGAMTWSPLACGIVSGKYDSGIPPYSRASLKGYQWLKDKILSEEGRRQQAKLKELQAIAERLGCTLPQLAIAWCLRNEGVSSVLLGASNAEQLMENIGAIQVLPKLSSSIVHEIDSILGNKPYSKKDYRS

[5] = molecular target: Voltage-gated potassium channel subunit beta-2 (Rattus norvegicus) (UniProt P62483); assay: enhancers of rat Kvbeta2 NADPH turnover – biochemical, NADPH fluorescence, primary screen (AID 623;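 active = NADPH fluorescence slope more negative than the mean of all samples by about 3 SD, 99.7% confidence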;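 also: fluorescence intensity change per second fitted from 20 to 320 s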); details: Recombinant KvBeta, NADPH fluorescence decrease slope, 10 min; at 10 µM; stronger effect = lower value
[6] = molecular target: Muscarinic acetylcholine receptor M4 (Homo sapiens) (UniProt P08173); assay: M4-linked GIRK flux change, two-sided – cell-based, HEK293 M4/GIRK, thallium flux, BTC-AM, M4 allosteric agonist project, primary screen (AID 625;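 active = fluorescence slope after compound addition differing from the mean of all tested samples at 99.7% confidence, mostly higher but some lower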;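 also: thallium influx through GIRK channels coupled to M4 in HEK293 cells with BTC-AM dye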); details: at 10 µM, actives lie on both sides
Chain of Muscarinic acetylcholine receptor M4 (Homo sapiens) (P08173 whole entry, looked up): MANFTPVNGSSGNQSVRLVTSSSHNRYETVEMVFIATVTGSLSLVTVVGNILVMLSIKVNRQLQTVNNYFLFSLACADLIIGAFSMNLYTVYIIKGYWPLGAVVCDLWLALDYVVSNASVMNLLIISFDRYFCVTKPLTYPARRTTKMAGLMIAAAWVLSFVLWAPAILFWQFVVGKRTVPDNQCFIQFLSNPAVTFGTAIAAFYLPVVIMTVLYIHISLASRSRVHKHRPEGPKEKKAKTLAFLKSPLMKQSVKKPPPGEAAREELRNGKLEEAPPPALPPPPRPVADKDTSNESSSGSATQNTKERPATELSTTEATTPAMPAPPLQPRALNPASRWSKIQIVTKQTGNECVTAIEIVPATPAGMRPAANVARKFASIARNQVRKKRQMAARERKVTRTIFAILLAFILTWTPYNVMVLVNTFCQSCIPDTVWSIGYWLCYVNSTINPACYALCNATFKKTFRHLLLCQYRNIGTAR
Method in brief: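 System: HEK293 cells with M4 receptor and GIRK channels | Incubation: Cells overnight at 37 °C, BTC-AM loading 1 h, reads 2 min total | Technique: Kinetic BTC-AM fluorescence sampled at 1 Hz, 10 s pre-addition baseline | Measure: Post-addition slope, 15–24 s, of baseline-normalized fluorescence | Control set: Carbachol positive, DMSO negative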

[7] = blockers of RIG-like receptor reporter activation – cell-based, Sendai virus stimulus, luciferase, 10K MLSCN set, TLR/RLR signaling modifier project, primary screen (AID 602276;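 active = inhibition at or above 50% at 10 µM; inactive = inhibition below 50%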;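 also: firefly luciferase from ISG56 promoter only with Renilla not read in this screen; 0% = Sendai virus plus DMSO and 100% = medium plus DMSO without virus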); details: HEK293 RL24 IRF3 luciferase reporter, at 10 µM, stronger effect = higher value
[8] = TLR3 IRF3 reporter activation blockers – cell-based, poly I:C stimulus, luciferase, 10K MLSCN set, primary screen (AID 602277); details: HEK293-TLR3 RL24 IRF3 luciferase reporter, at 10 µM, stronger effect = higher value

Compound | cell count [1] | inhibition [1] | inhibition of aggregation [2] | nuclei count [2] [%] | inhibition [3] | nuclei count [3] [%] | fluorescence slope [4] | NADPH fluorescence slope [5] | fluorescence slope [6] | inhibition [7] | inhibition [8]
Cc1ccccc1NS(=O)(=O)c1ccc(NC(=O)c2ccco2)cc1 | 349 | 1.1% (inactive) | 5.8% (inactive) | 94.7 | -24.6% (inactive) | 119 | -0.587 (inactive) | 1.9e-07 (inactive) | 0.00578 (inactive) | 15.3% (inactive) | 13.6% (inactive)
COc1ccccc1-c1nc(C#N)c(N2CCN(c3ccccc3)CC2)o1 | 730 | -10.2% (inactive) | 17% (inactive) | 119 | -96.9% (inactive) | 93.4 | -0.495 (inactive) | 1.8e-05 (inactive) | 0.00604 (inactive) | 15.8% (inactive) | 12% (inactive)
O=c1cc(-c2ccccc2)[nH]c2nc3ccccc3n12 | 302 | -1.2% (inactive) | 15.1% (inactive) | 99.6 | -4.8% (inactive) | 96.2 | -0.422 (inactive) | 2.4e-05 (inactive) | 0.00541 (inactive) | 40.6% (inactive) | 27% (inactive)
CCC(=NC(C)c1ccccc1)c1c(O)n(C)c(=O)n(C)c1=O (stereo unspecified) | 287 | 9.3% (inactive) | 3.2% (inactive) | 72.1 | -50.4% (inactive) | 133 | -0.518 (inactive) | -0.000132 (inactive) | 0.00372 (inactive) | 8.09% (inactive) | -40% (inactive)
O=C(CCSc1ccccc1)N1CCOCC1 | 339 | 0.4% (inactive) | -7.3% (inactive) | 104 | -90.9% (inactive) | 105 | -0.562 (inactive) | -0.000154 (inactive) | 0.00456 (inactive) | -18.7% (inactive) | -64.6% (inactive)
CCNS(=O)(=O)c1c(C)cc(N2CCCC2=O)cc1C | 498 | -8% (inactive) | 4.4% (inactive) | 88.1 | 27.7% (inactive) | 89 | -0.438 (inactive) | 9.1e-05 (inactive) | 0.00655 (inactive) | -1.95% (inactive) | 0.215% (inactive)
Cc1cc(NC(=O)COc2cccc3cccnc23)no1 | 465 | 2% (inactive) | 11.9% (inactive) | 103 | -67.8% (inactive) | 106 | -0.385 (inactive) | -2.5e-05 (inactive) | 0.00637 (inactive) | -7.48% (inactive) | -15.6% (inactive)
COCCn1nnnc1C(C(C)C)N(Cc1cccnc1)Cc1ccccc1Cl (stereo unspecified) | 526 | 2.1% (inactive) | 8.9% (inactive) | 108 | -72.3% (inactive) | 111 | -0.574 (inactive) | 1.3e-05 (inactive) | 0.00529 (inactive) | 9.31% (inactive) | 31.3% (inactive)
C=C(C)Cn1c(CCNC(=O)CC)nc2ccccc21 | 494 | -28.5% (inactive) | 1.3% (inactive) | 101 | -107% (inactive) | 112 | -0.433 (inactive) | -6.1e-05 (inactive) | 0.00575 (inactive) | 9.76% (inactive) | 14.1% (inactive)
NC(=O)c1sc2nc(N3CCCCC3)c3c(c2c1N)CCCC3 | 369 | 8.4% (inactive) | -12.2% (inactive) | 118 | 26.5% (inactive) | 111 | 1.5e-14 (active) | 0 (inactive) | 0.00601 (inactive) | 1.9% (inactive) | 10.7% (inactive)
CN1CCN(C(=O)CCC(=O)c2ccc(F)cc2)CC1 | 478 | 3.9% (inactive) | -7.4% (inactive) | 122 | -2.6% (inactive) | 97.1 | -0.444 (inactive) | 5.6e-05 (inactive) | 0.00581 (inactive) | 5.42% (inactive) | 11.9% (inactive)
CN1CCN(S(=O)(=O)c2ccc(Sc3nnc(-c4cccs4)n3-c3ccccc3)nc2)CC1 | 603 | -11% (inactive) | -9% (inactive) | 104 | -140% (inactive) | 142 | -0.245 (inactive) | -2e-05 (inactive) | 0.00549 (inactive) | 1.81% (inactive) | 4.54% (inactive)
CCCS(=O)(=O)N1CCC(C(=O)N2CCCC2)CC1 | 657 | -9.9% (inactive) | -6.5% (inactive) | 96.1 | -70.4% (inactive) | 107 | -0.611 (inactive) | -8.1e-06 (inactive) | 0.00435 (inactive) | 18.9% (inactive) | 8.55% (inactive)
Cc1ccc(-c2[nH]nc3c2C(c2ccoc2)C(C#N)=C(N)O3)cc1C (stereo unspecified) | 853 | 3.6% (inactive) | 7.7% (inactive) | 92.5 | -111% (inactive) | 126 | -0.474 (inactive) | -5.3e-05 (inactive) | 0.00509 (inactive) | 23.8% (inactive) | 16.8% (inactive)
COc1ccc(-c2cc(C(=O)NCc3ccc(Cl)cc3)no2)cc1OC | 358 | -2.5% (inactive) | -5.6% (inactive) | 106 | 41% (inactive) | 106 | -0.19 (inactive) | -1.3e-05 (inactive) | 0.00727 (inactive) | 14.3% (inactive) | -8.76% (inactive)
C=CS(=O)(=O)c1ccc(Oc2ccc(S(=O)(=O)C=C)cc2)cc1 | 378 | 70.2% (active) | -3.2% (inactive) | 80.8 | 104% (active) | 121 | -0.5 (inactive) | -2.6e-05 (inactive) | 0.00487 (inactive) | 14.1% (inactive) | 98.2% (active)
O=C1CSC(c2cn(-c3ccccc3)nc2-c2ccccc2)N1Cc1ccco1 (stereo unspecified) | 480 | -6.3% (inactive) | 5.2% (inactive) | 108 | -89.3% (inactive) | 88.2 | -0.568 (inactive) | -2.8e-05 (inactive) | 0.00714 (inactive) | -1.04% (inactive) | 11.5% (inactive)
CCOc1ccccc1NC(=O)C1CCCN1C(=O)OCc1ccccc1 (stereo unspecified) | 438 | 6% (inactive) | -8.5% (inactive) | 103 | -406% (inactive) | 152 | -0.544 (inactive) | -4.2e-05 (inactive) | 0.0063 (inactive) | 4.99% (inactive) | 7.18% (inactive)
COc1ccccc1NC1=C(C)C(=O)CC1 | 537 | 10.5% (inactive) | 7.8% (inactive) | 88.4 | -5.6% (inactive) | 102 | -0.246 (inactive) | -3e-05 (inactive) | 0.00566 (inactive) | 19.4% (inactive) | 34% (inactive)
Cc1cccc(C)c1NC(=O)N1CCN(C2CCCCC2)CC1 | 364 | 1.2% (inactive) | -2% (inactive) | 106 | -8.3% (inactive) | 106 | -0.578 (inactive) | -3.9e-05 (inactive) | 0.00564 (inactive) | -1.81% (inactive) | 18.1% (inactive)
CCOC(=O)c1cc(C)n(CCCN2CCOCC2)c1C | 678 | 2.6% (inactive) | -5.8% (inactive) | 114 | -162% (inactive) | 109 | -0.473 (inactive) | 1.5e-05 (inactive) | 0.00505 (inactive) | 0.506% (inactive) | 19.3% (inactive)
C/C(=C(\C#N)C(=O)NCCCN1CCOCC1)N(C)C | 475 | -11.2% (inactive) | 20.1% (inactive) | 75.2 | -96.7% (inactive) | 115 | -0.581 (inactive) | -1.9e-05 (inactive) | 0.0035 (inactive) | 1.58% (inactive) | -2.64% (inactive)
CCCCN(CCCC)CCCNC(=O)CC1Oc2ccc(C)cc2NC1=O (stereo unspecified) | 618 | -18.4% (inactive) | 4.4% (inactive) | 110 | -6.4% (inactive) | 92.1 | -0.242 (inactive) | -7e-06 (inactive) | 0.00528 (inactive) | 17.2% (inactive) | 23.7% (inactive)
COc1cccc(N2CCN(CC(=O)NCc3cccs3)CC2)c1 | 702 | -27.6% (inactive) | 20.4% (inactive) | 100 | 24.5% (inactive) | 99.5 | -0.318 (inactive) | -1.7e-05 (inactive) | 0.00733 (inactive) | 21.2% (inactive) | -6.45% (inactive)
CC1(C)CC(=O)C2=C(C1)Nc1nc(SCCN3CCOCC3)[nH]c(=O)c1C2c1cccs1 (stereo unspecified) | 549 | -8.4% (inactive) | -11.8% (inactive) | 50.7 | -42.7% (inactive) | 104 | -0.57 (inactive) | -3e-05 (inactive) | 0.00647 (inactive) | -3.95% (inactive) | -12.2% (inactive)
CCCC1(C(=O)OCC)NC(c2ccc(N(C)C)cc2)C2C(=O)N(c3ccccc3)C(=O)C21 (stereo unspecified) | 468 | -0.5% (inactive) | 4.8% (inactive) | 92.4 | -15.1% (inactive) | 95 | -0.465 (inactive) | -6.2e-05 (inactive) | 0.0068 (inactive) | 8.02% (inactive) | 20.7% (inactive)
